Assay results gathered from unrelated publications.
Lines come from different studies, so protocols differ.
Read-out: cell growth or viability

Structure (SMILES) | cell line | method | time | quantity | value
CC1(C)C(=O)NC2=C1C(=O)C(=O)c1ccccc12 | CAL-27 | – | 72 h | IC50 | 2880 nM
c1ccc(-c2n(Cc3ccc4ccccc4c3)cc[n+]2Cc2ccc3ccccc3c2)cc1 | HOP-62 | SRB | – | TGI | 3230 nM
COc1cccc2c1C(=O)c1c(O)c3c(c(O)c1C2=O)C[C@@](O)(C(=O)CO)C[C@@H]3O[C@H]1C[C@H](N)[C@H](O)[C@H](C)O1 | MCF-10A | – | 48 h | IC50 | 1200 nM
COc1ccc(-c2ccc(-c3ccc(C(=N)N)nc3)s2)cc1 | SN12C | – | – | GI50 | 1830 nM
COc1cc(Nc2nccc(-c3cnn4nc(OC)ccc34)n2)cc(C(F)(F)F)c1 | P31-FUJ | ATP luminescence | – | IC50 | 1100 nM
CN(C)CCOc1ccc(-c2nc(-c3ccncc3)c(-c3ccc4c(c3)CC/C4=N\O)[nH]2)cc1 | 451Lu | ATP luminescence | 72 h | EC50 | 670 nM
CCCc1n(Cc2ccc3ccccc3n2)cc[n+]1Cc1ccc2ccccc2c1 | HOP-92 | SRB | – | TGI | 1120 nM
COc1cc(-c2ccc(-c3ccc(C(=N)N)nc3)s2)cc(OC)c1OC | HOP-92 | SRB | – | GI50 | 1910 nM
Cc1ccc2cncc(N3CCc4c(cc(Cn5ccnc5)cc4-c4cn(C)nc4C(F)(F)F)C3=O)c2c1 | K562 | ATP luminescence | 5 days | GI50 | 4900 nM
CCc1n(Cc2ccc3ccccc3n2)cc[n+]1Cc1ccc2ccccc2n1 | HOP-92 | SRB | – | TGI | 521 nM
Nc1ncnc2c1ncn2[C@@H]1O[C@H](CO)[C@@H](O)[C@@H]1O | CAL-27 | – | 72 h | IC50 | > 20000 nM
Cc1n(Cc2ccc3ccccc3n2)cc[n+]1Cc1ccc2ccccc2c1 | HOP-62 | SRB | – | TGI | 6660 nM
Cc1cc(C)n(C(=S)[S][Au][PH](CCCCCC[PH]([Au][S]C(=S)n2nc(C)cc2C)(c2ccccc2)c2ccccc2)(c2ccccc2)c2ccccc2)n1 | UO-31 | – | – | GI50 | 482 nM
